# Experimental data from ChEMBL document CHEMBL1137800, “Evaluation of marine sponge metabolites for cytotoxicity and signal transduction activity” (J Nat Prod, 1993).
# Activity calls are given as the source filed them. The calls are words filed in the database; no cut-off is given here.
# Experiments:
# [1] = tested on: A549; experiment: Cytotoxicity against human A549 cells after 48 hrs by MTT assay; type: functional, cell-based; conditions: A549, 48 h
# In short: (§1)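 A549 and HT-29 cells grown in RPMI 1640 with 10% horse serum and exposed at 37° in gentamicin-containing medium, with MeOH vehicle evaporated. Exposure ran 48 h […] before MTT was added for 90 min. Formazan dissolved in acidified iPrOH and A570 read. IC50 from logit-regression of absorbance versus drug-free wells; 5-fluorouracil and adriamycin included as controls.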
# [2] = tested on: P388; experiment: Cytotoxicity against mouse P388 cells after 48 hrs by MTT assay; type: functional, cell-based; conditions: P388, 48 h
# In short: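 P-388 cells seeded at 1×10^5 cells/ml in RPMI 1640 with 10% horse serum and gentamicin (50 μg/ml). Exposed 48 h at 37° to compound at 10.0, 1.0, 0.10 or 0.010 μg/ml; MeOH vehicle evaporated under vacuum. MTT added for 90 min, formazan dissolved in acidified iPrOH, A570 read. IC50 from linear regression of logit-transformed absorbance relative to drug-free wells.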
# [3] = species on record: Mus musculus; experiment: Induction of PKC-mediated mouse EL-4.IL-2 cells adherence by MTT assay
# In short: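 EL-4.IL-2 cells (2.5×10^5/well) in RPMI 1640 with 10% FCS and 2-mercaptoethanol, incubated 1 h at 37° with compound in triplicate, without PMA and also with 16 nM PMA (final), EtOH ≤1.25%. Non-adherent cells removed by four shaking washes. Adherent cells quantified by MTT (4 h) with iPrOH solubilisation at 570 nm. Parallel unwashed plate monitored cytotoxicity.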
# [4] = Cytotoxicity against mouse EL-4.IL-2 cells after 3 to 4 days by Trypan blue exclusion test; type: functional, cell-based
# [5] = tested on: HT-29; experiment: Cytotoxicity against human HT-29 cells after 48 hrs by MTT assay; type: functional, cell-based; conditions: HT-29, 48 h; in short: as §1
# [6] = species on record: Mus musculus; experiment: Inhibition of PKC-mediated mouse EL-4.IL-2 cells adherence by MTT assay
# In short: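 Mouse EL-4.IL-2 cells (2.5×10^5/well, within 15 passages of frozen stock) incubated 1 h at 37° with compounds in triplicate, with PMA (16 nM final) or without PMA; final EtOH ≤1.25%. Four shaker wash cycles. Adherent cells read by MTT, 4 h at 37°, formazan dissolved in iPrOH, A570. A parallel unwashed plate without PMA monitored cytotoxicity. Adherence inhibitor: blocks PMA-induced adherence, induces none alone, not cytotoxic.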
# [7] = tested on: A549; experiment: Antitumor activity against human A549 cells xenografted in mouse at 0.3 mg/kg relative to control; type: functional
# [8] = tested on: Mus musculus; experiment: Toxicity in human A549 cells xenografted mouse at 0.3 mg/kg; type: organism-based; parameters: dose 0.3 mg/kg; conditions: in vivo
# [9] = tested on: M19-MEL; experiment: Cytotoxicity against human M19-MEL cells; type: functional; conditions: read-out: Log10LC50 (converted)
# [10] = tested on: SK-MEL-5; experiment: Cytotoxicity against human SK-MEL-5 cells; type: functional; conditions: read-out: Log10LC50 (converted)
# [11] = tested on: Malme-3M; experiment: Cytotoxicity against human MALME-3M cells; type: functional; conditions: read-out: Log10LC50 (converted)
Activity [6],Compound,IC50 [1] [µg/mL],IC50 [2] [µg/mL],Activity [3],IC50 [4] [µg/mL],IC50 [5] [µg/mL],Activity [7],T/C [7] [%],Activity [8],CC50 [9] [µM],CC50 [10] [µM],CC50 [11] [µM]
,Cn1cc2c3c1C(=O)C1=C(C3=NCC2)C2(C=C(Br)C(=O)C(Br)=C2)CCN1 [DISCORHABDIN],0.3,0.5,Active,0.5,0.1,,,,,,
Active,CN(C)CCc1c2ncsc2c2c3c(c4ccccc4nc13)C=CN2C [DERCITIN],0.07,0.2,,< 6,0.02,,,,,,
,CCCCCCCCCCCCCCCC[C@@]1(OC)C=C[C@@H](CC(=O)OC)OO1 [CHONDRILLIN],0.3,2.4,Active,0.4,1.1,inactive,,,,,
,C[C@H]1C[C@]2(O[C@H]3C[C@H]4[C@@H]5CC[C@H]6C[C@H](O)CC[C@]6(C)[C@H]5[C@@H](O)C[C@]4(C)[C@H]3[C@@]2(C)O)OC1(C)C [EPIHIPPURISTANOL],0.04,0.5,,,0.05,,,,,,
,[C-]#[N+][C@@]12CCC(=C)[C@H]3[C@H](CC(C)(C)NC=O)C[C@H](C)[C@@H](CC[C@@H]1C)[C@@H]32,5.3,4.2,Active,2.9,3.5,,,,,,
,O=C1C[C@H]2S[C@H]3C[C@]2(C=C1Br)C1=C(N3)C(=O)c2[nH]cc3c2C1=NCC3 [DISCORHABDINE A],0.04,0.1,Active,4.8,0.01,,,,,,
,CO[C@H]([C@H](C)/C=C/N(C)C=O)[C@@H](C)C(=O)CC[C@H](C)[C@H](C[C@@H]1OC(=O)C[C@@H](OC(N)=O)C[C@H](C)C[C@H](O)[C@H](C)[C@@H](OC)c2coc(n2)-c2coc(n2)-c2coc(n2)/C=C/C[C@H](OC)[C@H]1C)OC [KABIRAMIDE C],0.8,0.3,Active,0.3,,,,,,,
,COC1=Cc2ccnc3ccnc(c23)C1=O [DEMETHYLOXY-AAPTAMINE],5.2,1.6,Active,< 0.05,1.5,,,,,,
Active,C[C@H]1CC[C@H]2C(C)(C)CCC[C@]23Oc2ccc(O)cc2C[C@]13C [AUREOL],4.3,> 20,,9.9,4.7,,,,,,
,CSc1c2c3c(n1C)C(=O)C(=O)C(Cl)=C3NCC2 [BATZELLINE A],0.7,5.3,Active,22.9,2.8,inactive,,,6.61,6.61,15.5
,C1=C\CCCCN(CCc2nccc3c2[nH]c2ccccc23)CCCC/1 [MANZAMINE C],3.5,2.6,Active,12,1.5,,,,,,
,CC1=CC(=O)[C@]2(C)CC[C@H]([C@H](C)CC(=O)CC(C)C)[C@H]2CC1 [REISWIGIN A],7.2,8.5,,,6,,,,,,
,[C-]#[N+]C(C)(C)C[C@@H]1C[C@H](C)[C@H]2CC[C@H](C)[C@@]3([N+]#[C-])CCC(=C)[C@@H]1[C@H]23 [DIISOCYANOAMPHILECTENE],13,0.7,,,1.2,,,,,,
,CC1(C)CCC[C@]2(C)[C@H]3C=C4C=C(O)C(=O)C=C4O[C@@]3(C)CC[C@@H]12 [PUUPEHENONE],0.4,1.3,,,0.2,,,,,,
,CC[C@H](C)[C@H]1C(=O)NCCC(=O)N[C@H]([C@@H](C)CC)C(=O)N(C)[C@@H](C(C)C)C(=O)N(C)[C@@H](C)C(=O)NCCC(=O)N[C@H](CC(C)C)C(=O)N(C)[C@H]([C@@H](C)CC)C(=O)O[C@H](C)[C@H](NC(=O)[C@@H](CC(C)C)N(C)C(=O)[C@@H](NC(=O)COC)C(C)C)C(=O)NCCC(=O)N[C@H](CC(C)C)C(=O)N1C [THEONELLAMINE B],5.3,> 20,,,5.1,,,,,,
,O[C@]12C=C(c3nccc4c3[nH]c3ccccc34)[C@@H]3CCN(CCCC/C=C\CC1)C[C@@]31C[C@@H]3/C=C\CCCCN3[C@H]12 [MANZAMINE A],1.3,2.4,,,0.8,,,,,,
,O=C1c2nccc(O)c2-c2nc3ccccc3c3ccnc1c23 [MERIDINE],4.5,2,Active,8.8,0.2,,,,,,
,C1=C\CC[C@]23CN4CCCC/C=C\CC[C@@]5(O[C@H]5[C@@H](c5nccc6c5[nH]c5ccccc56)[C@@H]2CC4)[C@@H]3NCCCC/1 [MANZAMINE B],4.5,6.6,,,1.6,,,,,,

Compound,Activity [6],IC50 [1] [µg/mL],IC50 [2] [µg/mL],Activity [3],IC50 [4] [µg/mL],IC50 [5] [µg/mL],Activity [7],T/C [7] [%],Activity [8],CC50 [9] [µM],CC50 [10] [µM],CC50 [11] [µM]
C/C1=C/C(=O)O[C@@H]2C[C@@H](CC[C@H](C)/C=C\C=C\CC1)O[C@@](O)([C@@H]1CSC(=O)N1)C2 [LATRUNCULIN A],Active,0.06,4.1,,0.1,0.06,,146,Non-toxic,,,
